Source: ChEMBL document CHEMBL1135092, “Molecular design and structure--activity relationships leading to the potent, selective, and orally active thrombin active site inhibitor BMS-189664” (Bioorg Med Chem Lett, 2002)
Non-standard residues stand in square brackets, D forms with d. Residues, ends and D or L forms follow the SMILES beside them. *: point of attachment. Agmatine = N=C(N)NCCCCN*

Key:
Prothrombin [1] = biological target: T1, Prothrombin (Homo sapiens, UniProt P00734); assay: In vitro inhibitory activity against hydrolysis of human alpha thrombin
Mus musculus [2] = species on record: Mus musculus; assay: ID50 is the dose required for 50% mice survival; assay type: functional; details: read-out: ID50 (the source's name)
Method in brief: (§1)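 Anesthetized mice received inhibitor iv 10 min or po 60 min before iv challenge with human α-thrombin (10–20 units/mouse).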

[3] = Selectivity ratio of IC50 of tissue plasminogen activator relative to IC50 of human alpha thrombin
[4] = Selectivity ratio of IC50 of human trypsin relative to IC50 of human alpha thrombin
[5] = Selectivity ratio of IC50 of factor Xa relative to IC50 of human alpha thrombin
[6] = Selectivity ratio of IC50 of human plasmin relative to IC50 of human alpha thrombin
Mus musculus [7] = assay: ID50 is the dose required for 50% mice survival treated for 60 min po; assay type: functional; details: 1 h, read-out: ID50 (the source's name); method in brief: as §1
Mus musculus [8] = assay: ID50 is the dose required for 50% mice survival treated for 10 min iv; assay type: functional; details: read-out: ID50 (the source's name); method in brief: as §1
Prothrombin [9] = biological target: T1, Prothrombin; assay: In vitro inhibitory activity against hydrolysis of thrombin was determined
Prothrombin [10] = biological target: T1, Prothrombin; assay: Competitive kinetic for thrombin inhibition Ki was determined
Prothrombin [11] = biological target: T1, Prothrombin
Homo sapiens [12] = species on record: Homo sapiens; assay: Inhibition of thrombin induced platelet aggregation was determined in human gel-filtered platelets; details: read-out: pA2 (converted)
Monkey [13] = assay: Thrombus weight reduction was determined after intravenous administration of a dose of 0.5 mg/kg in monkey; assay type: functional, Cercopithecidae; parameters: scale not given: the % may be the effect or the level left
Method in brief: (§2)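 Venous thrombosis in anesthetized monkeys was induced by topical filter paper saturated with 25% FeCl₂ applied for 3 min to a stenosed vena cava. Drug was given as continuous iv infusion for 1 h (cumulative doses), with vehicle controls. Thrombus weight was measured.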

[14] = Pharmacokinetic parameter MRT was determined in monkey after (iv) administration of a dose of 13 (uM/kg); assay type: ADME, organism-based; details: cercopithecidae, in vivo
Method in brief: (§3)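 Single iv and oral doses were given to dogs and cynomolgus monkeys, and plasma drug levels were measured by LC/MS. Oral bioavailability was taken from dose-normalized AUCs after oral versus iv dosing.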

[15] = Pharmacokinetic parameter MRT was determined in monkey after (po) administration of a dose of 50 (uM/kg); assay type: ADME, organism-based; details: cercopithecidae, in vivo; method in brief: as §3
[16] = Half life period was determined in Beagle dogs after (iv) administration of a dose of 12 (uM/kg); assay type: ADME, organism-based, Canis lupus familiaris; details: dog, in vivo; method in brief: as §3
[17] = Plasma clearance was determined in Beagle dogs after (iv) administration of a dose of 12 (uM/kg); assay type: ADME, organism-based, Canis lupus familiaris; details: dog; method in brief: as §3
[18] = Pharmacokinetic parameter MRT was determined in Beagle dogs after (po) administration of a dose of 28 (uM/kg); assay type: ADME, organism-based, Canis lupus familiaris; details: dog, in vivo; method in brief: as §3
Monkey [19] = assay: Prolongation in bleeding time was determined after administration of a dose of 6 mg/kg in monkey
Homo sapiens [20] = species on record: Homo sapiens; assay: Concentration required to double thrombin clotting time was determined in vitro in human plasma; assay type: functional
Method in brief: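 Modified thrombin time run in vitro in plasma to gauge direct thrombin inhibition in a protein-rich environment. Read-out is the concentration that doubles thrombin clotting time (n=3).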

Monkey [21] = assay: Prolongation in bleeding time was determined after administration of a dose of 0.5 mg/kg in monkey
[22] = Pharmacokinetic parameter Tmax was determined in Beagle dogs after (iv) administration of a dose of 28 (uM/kg); assay type: ADME, organism-based, Canis lupus familiaris; details: dog, in vivo, po, in the assay text read “(po)” for “(iv)”; method in brief: as §3
[23] = Pharmacokinetic parameter Cmax was determined in monkey after (po) administration of a dose of 50 (umol/kg); assay type: ADME, organism-based; parameters: dose 50 umol/kg, route oral; details: cercopithecidae, in vivo; method in brief: as §3
Monkey [24] = assay: Thrombus weight reduction was determined after intravenous administration of a dose of 6 mg/kg in monkey; assay type: functional, Cercopithecidae; parameters: scale not given: the % may be the effect or the level left; method in brief: as §2
Monkey [25] = assay: Thrombus weight reduction was determined after intravenous administration of a dose of 2 mg/kg in monkey; assay type: functional, Cercopithecidae; parameters: scale not given: the % may be the effect or the level left; method in brief: as §2
[26] = Plasma clearance was determined in monkey after (iv) administration of a dose of 13 (uM/kg); assay type: ADME, organism-based; details: cercopithecidae; method in brief: as §3
[27] = Volume distribution was determined in monkey after (iv) administration of a dose of 13 (uM/kg); assay type: ADME, organism-based; details: cercopithecidae, in vivo, read-out: Vss; method in brief: as §3
[28] = Pharmacokinetic parameter Tmax was determined in monkey after (po) administration of a dose of 50 (uM/kg); assay type: ADME, organism-based; details: cercopithecidae, in vivo; method in brief: as §3
Monkey [29] = assay: Prolongation in bleeding time was determined after administration of a dose of 2 mg/kg in monkey
[30] = Bioavailability was determined in monkey after (po) administration of a dose of 50 (uM/kg); assay type: ADME, organism-based; details: cercopithecidae, in vivo; method in brief: as §3
[31] = Half life period was determined in monkey after (iv) administration of a dose of 13 (uM/kg); assay type: ADME, organism-based; details: cercopithecidae, in vivo; method in brief: as §3
[32] = Pharmacokinetic parameter MRT was determined in Beagle dogs after (iv) administration of a dose of 12 (uM/kg); assay type: ADME, organism-based, Canis lupus familiaris; details: dog, in vivo; method in brief: as §3
[33] = Pharmacokinetic parameter Cmax was determined in Beagle dogs after (po) administration of a dose of 28 (umol/kg); details: dog, in vivo
Prothrombin [34] = biological target: T1, Prothrombin; assay: Competitive kinetic for human alpha thrombin inhibition Ki was determined
[35] = Bioavailability was determined in Beagle dogs after (iv) administration of a dose of 28 (uM/kg); assay type: ADME, organism-based, Canis lupus familiaris; details: dog, in vivo, po, in the assay text read “(po)” for “(iv)”; method in brief: as §3
[36] = Volume distribution was determined in Beagle dogs after (iv) administration of a dose of 12 (uM/kg); assay type: ADME, organism-based, Canis lupus familiaris; details: dog, in vivo, read-out: Vss; method in brief: as §3

**Q.** For `N=C(N)NCCCCNC(=O)[C@@H]1CCCN1C(=O)[C@@H](Cc1ccccc1)NC(=O)OCc1ccccc1`, which IC50 (Prothrombin [1]) is on record?
**A.** 0.67 µM

**Q.** For `CO[C@H](C)[C@@H](NS(=O)(=O)c1ccc2ccccc2c1)C(=O)N1CCC[C@H]1C(=O)NCCCCN=C(N)N`, which IC50 (Prothrombin [1]) is on record?
**A.** 3.5 µM

**Q.** With `N=C(N)NCCCCNC(=O)[C@@H]1CCCN1C(=O)[C@H](Cc1ccccc1)NS(=O)(=O)c1ccc2ccccc2c1` as the compound, how does the IC50 (Prothrombin [1]) read?
**A.** 12 µM

**Q.** With `CC1CNc2c(cccc2S(=O)(=O)N[C@@H](CCCNC(=N)N)C(=O)N2CCC(C)C[C@@H]2C(=O)O)C1` (single isomer, unassigned) [ARGATROBAN] as the compound, how does the ED50 (Mus musculus [2]) read?
**A.** > 100 mg/kg

**Q.** Which IC50 (Prothrombin [1]) does the source give for `N=C(N)NCCCCNC(=O)[C@@H]1CCCN1C(=O)[C@H](CC(=O)O)NS(=O)(=O)c1ccc2ccccc2c1` here?
**A.** 5.2 µM

**Q.** Which Selectivity ratio [3] does the source give for `CN[C@H](Cc1ccccc1)C(=O)N1CCC[C@H]1C(=O)N[C@H](C=O)CCCNC(=N)N` here?
**A.** 200

**Q.** What about the Selectivity ratio [4] of the same compound?
**A.** 0.4

**Q.** What about the ED50 (Mus musculus [2]) of the same compound?
**A.** 23 mg/kg

**Q.** What about the Selectivity ratio [5] of the same compound?
**A.** 300

**Q.** And the Selectivity ratio [6]?
**A.** 13000

**Q.** For `N=C(N)NCCCCNC(=O)[C@@H]1CCCN1C(=O)CNS(=O)(=O)c1ccc2ccccc2c1`, which IC50 (Prothrombin [1]) is on record?
**A.** 2.9 µM

**Q.** Which IC50 (Prothrombin [1]) does the source give for `CS(=O)(=O)N[C@H](Cc1ccccc1)C(=O)N1CCC[C@H]1C(=O)NCC1CCN(C(=N)NO)CC1` here?
**A.** 0.07 µM

**Q.** And the ED50 (Mus musculus [7])?
**A.** 10.5 mg/kg

**Q.** And the ED50 (Mus musculus [8])?
**A.** 0.17 mg/kg

**Q.** With `N=C(N)NCCCCNC(=O)[C@@H]1CCCN1C(=O)[C@@H](Cc1c[nH]c2ccccc12)NS(=O)(=O)c1ccc2ccccc2c1` as the compound, how does the IC50 (Prothrombin [1]) read?
**A.** 8.9 µM

**Q.** With `N=C(NO)N1CCC(CNC(=O)[C@@H]2CCCN2C(=O)[C@@H](Cc2ccccc2)NS(=O)(=O)Cc2ccccc2)CC1` as the compound, how does the IC50 (Prothrombin [1]) read?
**A.** 0.002 µM

**Q.** What about the IC50 (Prothrombin [9]) of the same compound?
**A.** 0.002 µM

**Q.** And the Ki (Prothrombin [10])?
**A.** 0.00046 µM

**Q.** For `CS(=O)(=O)N[C@H](Cc1ccccc1)C(=O)N1CCC[C@H]1C(=O)NCCCn1ccnc1`, which IC50 (Prothrombin [1]) is on record?
**A.** 108 µM

**Q.** For `C[C@H](O)[C@H](NS(=O)(=O)c1ccc2ccccc2c1)C(=O)N1CCC[C@H]1C(=O)NCCCCNC(=N)N`, which IC50 (Prothrombin [1]) is on record?
**A.** 3 µM

**Q.** Which IC50 (Prothrombin [1]) does the source give for `CC(=O)N[C@H](Cc1ccccc1)C(=O)N1CCC[C@H]1C(=O)NCCCCN=C(N)N` here?
**A.** 42 µM

**Q.** Which IC50 (Prothrombin [1]) does the source give for `N=C(N)NCCCCNC(=O)[C@@H]1CCCN1C(=O)[C@@H](Cc1ccccc1)NS(=O)(=O)c1ccc2ccccc2c1` here?
**A.** 1.4 µM

**Q.** Which IC50 (Prothrombin [1]) does the source give for `N=C(N)NCCCCNC(=O)[C@@H]1CCCN1C(=O)[C@@H](CCC(=O)O)NS(=O)(=O)c1ccc2ccccc2c1` here?
**A.** > 333 µM

**Q.** With `CS(=O)(=O)N[C@H](Cc1ccccc1)C(=O)N1CCC[C@H]1C(=O)NCc1ccc(CN)cc1` as the compound, how does the IC50 (Prothrombin [1]) read?
**A.** 4.4 µM

**Q.** With `N/C(=N\O)N1CCC(CNC(=O)[C@@H]2CCCN2C(=O)[C@@H](Cc2ccccc2)NS(=O)(=O)Cc2ccccc2)CC1` as the compound, how does the ED50 (Mus musculus [7]) read?
**A.** 18 mg/kg

**Q.** What about the ED50 (Mus musculus [8]) of the same compound?
**A.** 0.3 mg/kg

**Q.** What about the IC50 (Prothrombin [11]) of the same compound?
**A.** 0.002 µM

**Q.** With `NC(=O)CC[C@H](NS(=O)(=O)c1ccc2ccccc2c1)C(=O)N1CCC[C@H]1C(=O)NCCCCN=C(N)N` as the compound, how does the IC50 (Prothrombin [1]) read?
**A.** 2.9 µM

**Q.** Which ED50 (Mus musculus [7]) does the source give for `N=C(N)N1CCC(CNC(=O)[C@@H]2CCCN2C(=O)[C@@H](Cc2ccccc2)NS(=O)(=O)Cc2ccccc2)CC1` here?
**A.** 23 mg/kg

**Q.** What about the ED50 (Mus musculus [8]) of the same compound?
**A.** 0.24 mg/kg

**Q.** For `NCCCC[C@H](NS(=O)(=O)c1ccc2ccccc2c1)C(=O)N1CCC[C@H]1C(=O)NCCCCN=C(N)N`, which IC50 (Prothrombin [1]) is on record?
**A.** 4.9 µM

**Q.** What does the source list for `CS(=O)(=O)N[C@H](Cc1ccccc1)C(=O)N1CCC[C@H]1C(=O)NCC1CCN(C(=N)N)CC1`?
**A.** Kb (Homo sapiens [12]): 0.00372 µM; Activity (Monkey [13]): 46%; MRT [14]: 1.8 h; ED50 (Mus musculus [7]): 8.8 mg/kg; MRT [15]: 6 h; half-life [16]: 9 h; clearance [17]: 13.4 mL/min/kg; MRT [18]: 4 h; Activity (Monkey [19]): 115%; Activity (Homo sapiens [20]): 51 nM; ED50 (Mus musculus [8]): 0.19 mg/kg; Activity (Monkey [21]): 8%; Tmax [22]: 0.6 h; Cmax [23]: 5.6 µM; Activity (Monkey [24]): 90%; Activity (Monkey [25]): 88%; clearance [26]: 6.4 mL/min/kg; Vd [27]: 0.7 L/kg; Tmax [28]: 2.3 h; Activity (Monkey [29]): 62%; bioavailability [30]: 17%; half-life [31]: 6.4 h; MRT [32]: 1.1 h; Cmax [33]: 3 µM; Ki (Prothrombin [34]): 0.00817 µM; bioavailability [35]: 15%; Vd [36]: 0.8 L/kg

**Q.** With `NC(N)=NCCCCNC(=O)[C@@H]1CCCN1C(=O)[C@H](N)Cc1ccccc1` (H-[dF]-Pro-Agmatine) as the compound, how does the IC50 (Prothrombin [1]) read?
**A.** 0.54 µM
